# Bioassay records as filed in PubChem BioAssay.
# Cl transport mod: KCC2 (human) Cl- transport modulation; 190,000 compounds, 2.2% hits; KCC2 cells, thallium flux FluoZin-2 fluorescence; B-score of Tl+ flux slope (higher = more flux/activation; lower = inhibition) at 10 µM;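 active = thallium flux slope and its plate-corrected score both differing from the plate sample mean at a set confidence after two filtering rounds, in either direction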;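 also: slope of fluorescence scaled to starting intensity during 10 to 20 s after thallium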
# KCNQ1 pot: potentiates or activates the human KCNQ1 potassium channel | CHO-K1 KCNQ1, thallium flux FluxOR fluorescence; stronger effect = higher value | B-score at 10 µM | 310,000 compounds, 0.35% hits | P51787;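 active = fluorescence ratio B-score, a plate-corrected score, at least three library SD, with initial intensity B-score within 5 SD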
#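 System: Stable KCNQ1 CHO-K1 line | Incubation: 90 min dye loading and 20 min compound exposure, both at room temperature | Measure: Ratio B score | Medium: Assay buffer for compound exposure, DMSO matched across wells | Compound dosing: Single-concentration screen | Probe or stimulus: K+/Tl+ depolarizing stimulus | Measured by: Kinetic FluxOR fluorescence, 10 s baseline plus 110 s post-stimulus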
# KCNK9 block: blocks the human KCNK9 two-pore domain potassium channel; Q9NPC2; HEK293 KCNK9, FluxOR thallium flux fluorescence; stronger effect = lower value; B-score at 10 µM; 310,000 compounds, 1.2% hits; AID 488922;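 active = ratio B-score over 3 SD below the library mean, with starting fluorescence within 5 SD of its mean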;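 also: negative B-score means less thallium flux so channel inhibition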
# Target sequence (Q9NPC2 whole entry, looked up, the tested form may be a part): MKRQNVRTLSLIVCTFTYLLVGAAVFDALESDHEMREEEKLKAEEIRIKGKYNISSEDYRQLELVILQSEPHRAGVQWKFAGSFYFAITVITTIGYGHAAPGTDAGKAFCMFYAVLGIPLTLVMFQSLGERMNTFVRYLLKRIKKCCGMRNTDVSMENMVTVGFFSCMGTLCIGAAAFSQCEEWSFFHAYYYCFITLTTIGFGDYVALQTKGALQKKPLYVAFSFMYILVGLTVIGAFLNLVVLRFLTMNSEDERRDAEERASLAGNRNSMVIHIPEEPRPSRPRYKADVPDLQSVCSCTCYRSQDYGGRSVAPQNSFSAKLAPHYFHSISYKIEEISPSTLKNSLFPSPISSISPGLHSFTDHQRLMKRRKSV
# KCNK3 block: human KCNK3 channel inhibition, primary screen; O14649; CHO-KCNK3 thallium flux, FluxOR fluorescence; stronger effect = lower value; B-score at 10 µM; 340,000 compounds, 0.84% hits;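 active = B-score under library mean minus 4 SD, starting fluorescence ratio at most library mean plus 5 SD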;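 also: more negative B-score means stronger inhibition of thallium flux through KCNK3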
# hERG protect: hERG (human) protection from proarrhythmic block. Q12809. CHO-hERG, FluxOR thallium flux, dofetilide IC70 present. activation (rescue from dofetilide block), less the hit threshold, % at 10 µM. 310,000 compounds, 0.51% hits. AID 1511;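 active = activation above the mean of controls blocked by dofetilide plus 5 SD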;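 also: thallium influx through hERG after potassium depolarization seen as dye fluorescence rise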
# KCNQ1 block: blocks the human KCNQ1 potassium channel. P51787. CHO-K1 KCNQ1, FluxOR thallium flux fluorescence; stronger effect = higher value. B-score at 10 µM. 310,000 compounds, 1.3% hits;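 active = compounds whose thallium flux B-score, printed positive for inhibition, exceeds three library SD while starting fluorescence stays within three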;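 also: channel opened by potassium depolarization with thallium stimulus after 20 min compound exposure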
# KCNK3 inh conf: human KCNK3 channel inhibition, confirmation assay; shares compounds with KCNK3 block; CHO-KCNK3 thallium flux, FluxOR fluorescence; 0% buffer, 100% carvedilol maximal block; ratio percent of control, % at 10 µM; 2,400 compounds, 99% hits; AID 651638;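 active = ratio percent of control, averaged over triplicates, above buffer control mean plus 5 SD, cut at about 64% in these data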;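 also: ratio is the fluorescence rise from min to max over baseline after thallium stimulus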
# KCNK3 uninduced: KCNK3 inhibitor counter-screen hit in non-induced cells. shares compounds with KCNK3 block. non-induced KCNK3 parental cells, FluxOR thallium flux; stronger effect = lower value. thallium flux ratio (lower = more inhibition) at 10 µM. 2,400 compounds, 40% hits. AID 651747;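 active = thallium flux ratio, averaged over three wells, more than 5 SD below the buffer control mean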;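 also: host cells are CHO cells without KCNK3 induction; ratio is peak minus trough fluorescence over baseline then normalized to buffer controls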
# An asterisk follows results filed as active; i = inactive; / = not tested or not shown. A selection: hits, their analogues and other compounds. The true share with any hit is near 4.1%.
SMILES,Cl transport mod,KCNQ1 pot,KCNK9 block,KCNK3 block,hERG protect,KCNQ1 block,KCNK3 inh conf,KCNK3 uninduced
COc1cc2c(cc1OC)CN(C(=O)CN1CCN(S(=O)(=O)c3ccccc3Br)CC1)CC2,/,i,i,i,-9.0,i,/,/
COc1ccc(OC)c(/C=C2/Sc3ccccc3C2=O)c1,1.46,i,-7.17*,-10.5*,-7.3,i,109.7*,0.117*
Cc1ccc(-c2cc(C(=O)Nc3cccnc3)c3ccccc3n2)s1,/,i,i,-12.4*,-26.4,i,100.3*,0.133*
Cn1c(-c2ccccc2)c(CCO)c2ccccc21,-0.543,i,i,i,-8.0,i,/,/
C=CCSc1nc(N(CC)CC)c2sccc2n1,-1.41,i,i,-10.1*,-5.7,i,121.0*,i
CC(=O)N1CCc2c(sc(NC(=O)C3CCCCC3)c2C(N)=O)C1,/,i,i,i,-10.7,i,/,/
COc1ccccc1NC(=O)Cn1c(C)nc2c(sc(=S)n2Cc2ccco2)c1=O,/,i,i,i,-11.9,i,/,/
COc1ccccc1NC(=O)c1ccccc1Oc1ccccc1,/,i,i,-8.8*,-7.8,i,122.3*,0.121*
CC(C)Cc1nc(N2CCCCC2)c(C#N)c2c1CCC2,/,i,i,-9.61*,-10.0,i,97.7*,i
O=C(COn1nnc2ccc(S(=O)(=O)N3CCOCC3)cc21)Nc1c(F)c(F)c(F)c(F)c1F,-0.277,i,-7.44*,-8.81*,-11.1,i,87.0*,i
Cc1noc(C)c1S(=O)(=O)Nc1ccc(C(=O)N2CCc3ccccc3C2)cc1,-1.25,i,i,-9.14*,-6.1,i,59.7*,i
O=c1[nH]c(SCc2ccccc2Cl)nc2c1CCC2,-1.37,i,i,i,-14.8,i,/,/
O=C(c1cc(Cl)nc2ccccc12)N(Cc1nnc(-c2ccccc2Cl)o1)C1CC1,/,i,i,i,-12.1,i,/,/
COc1cccc(NC(=O)c2cc(-c3ccc(OC)cc3OC)nc3ccccc23)c1,/,i,i,-9.45*,-8.6,6*,103.3*,i
O=C(c1cc(COc2cccc(C(F)(F)F)c2)on1)N1CCc2ccccc2C1,/,i,i,i,-2.3,i,/,/
Cc1cccc(OCCCSc2nc3ccccc3[nH]2)c1,0.232,i,i,-8.86*,-17.8,i,126.3*,0.121*
CCCCc1nc(N2CCOCC2)c(C#N)c2c1CCCC2,-1.2,i,i,-11.4*,-10.8,i,108.3*,i
COCC1CCCN(C(=O)c2ccc3nc(Cc4cccc(Cl)c4)oc3c2)C1 (stereo not drawn),/,i,i,-9.55*,-5.9,i,95.7*,i
CC(=O)Oc1c(I)cc(I)cc1C(=O)Nc1ccc(Cl)cc1,/,i,i,-11*,-15.5,7*,123.0*,0.131*
CCCOc1ccc(/C=C/C(=O)OCC(=O)N(C)c2c(N)n(Cc3ccccc3)c(=O)[nH]c2=O)cc1OCC,/,i,i,i,-1.9,i,/,/
Cc1cc(=O)oc2c1ccc1oc(/C(=N/O)c3ccccc3)c(C)c12,0.0255,i,i,i,-9.7,i,/,/
CC(=O)Nc1cccc(NC(=O)CSc2nc3c(=O)n(C)c(=O)n(C)c3n2C)c1,/,i,i,i,-4.1,i,/,/
Cc1cccn2c(=O)c3cc(C(=O)NC4CCCC4)c(=N)n(CCc4ccccc4)c3nc12,/,i,i,i,-20.0,i,/,/
CC(NCCS(=O)(=O)c1ccc(Cl)cc1)c1cccc(Cl)c1 (stereo not drawn),/,i,i,i,-5.6,i,/,/
CCOC(=O)/C(C#N)=C/c1cc(C)n(-c2ccc(C)cc2)c1C,-0.159,i,i,-9.58*,-3.8,i,109.7*,i
SMILES,Cl transport mod,KCNQ1 pot,KCNK9 block,KCNK3 block,hERG protect,KCNQ1 block,KCNK3 inh conf,KCNK3 uninduced
c1ccc2c(-c3[nH]ncc3CNCCCn3ncc4ccccc43)cccc2c1,0.119,i,i,-9.98*,-17.2,i,79.0*,i
O=C1c2ccccc2C(Nc2ccc(F)c(Cl)c2)N1Cc1ccco1 (stereo not drawn),-0.98,i,i,-8.71*,-13.0,i,97.7*,i
O=C(CCCN1C(=O)c2ccccc2C1=O)NCc1ccc(F)cc1,/,i,i,i,-8.4,i,/,/
O=C(CSc1ccc(Cl)cc1)N1CCN(c2c(Cl)cccc2[N+](=O)[O-])CC1,-0.443,i,i,-9.87*,-9.1,i,117.3*,0.144*
CC1Cc2ccccc2N1c1ncnc2c1nnn2Cc1ccccc1 (stereo not drawn),0.157,i,i,i,-9.6,i,/,/
O=[N+]([O-])c1ccc(N2CCN(C(=S)NC3CCCCC3)CC2)cc1,-1.29,i,i,-8.84*,-14.9,i,104.3*,i
CCC(c1nnnn1CCOC)N1CCN(C(=O)c2ccco2)CC1 (stereo not drawn),0.752,i,i,i,-10.2,i,/,/
COC(=O)C12CC3CC(C1)CC(n1cnc(Cl)n1)(C3)C2,0.978,i,i,i,-6.3,i,/,/
COC(=O)c1ccc(COc2cc(O)c3c(c2)OC(C)(C)CC3=O)cc1,1.04,i,i,i,-5.8,i,/,/
CCc1nnc(SCC(=O)Nc2ccccc2)n1CC1CCCO1 (stereo not drawn),/,i,i,-8.73*,-8.0,i,79.0*,0.159*
C/C(=N\NC(=O)C(C)Sc1ccccc1)c1ccc([N+](=O)[O-])cc1 (stereo not drawn),/,i,i,i,-8.9,i,/,/
CCOc1ccccc1NC(=O)C(OC(=O)c1ccc(NC(=O)CC#N)cc1)c1ccccc1 (stereo not drawn),/,i,i,-10.2*,-26.2,8*,124.7*,0.134*
CC(C)CN(CC(C)C)c1nc(N)c(C#N)c(CC#N)c1C#N,-1.17,i,-7.52*,-10.6*,-3.5,i,92.0*,i
O=C(O)C1CCc2sc3[nH]c(=S)n(-c4ccccc4)c(=O)c3c21 (stereo not drawn),-0.0228,i,i,i,-1.1,i,/,/
COc1ccc(S(=O)(=O)NCCSCc2ccccc2C)cc1Br,-1.24,i,i,-8.86*,-10.1,i,125.7*,0.125*
Clc1ccc2nc(COc3ccccc3)[nH]c2c1,/,i,i,i,-12.0,i,/,/
CCCCC(=O)Nc1ccc(C(=O)c2ccccc2)cc1,-0.125,i,-6.81*,i,-17.5,i,96.3*,i
